# Results collected from several papers.
# Each line is one published result; the experiments were not run side by side.
# MAP2K6: Dual specificity mitogen-activated protein kinase kinase 6 (MAP2K6, Homo sapiens, UniProt P52564)
Compound,target,read-out,action,technique,tested at,measurement,value
CC(C)(C)c1cc(C=C(C#N)C#N)cc(Br)c1O,MAP2K6,enzyme activity,inhibitor,,0.5 µM,remaining activity,107%
Cc1nn(C)cc1-c1nc2c(N3CCN(Cc4ccc(Cl)cc4)CC3)c(Cl)cnc2[nH]1,MAP2K6,binding,,competition with immobilised ligand,1 µM,remaining binding,73%
Cn1cc(-c2cccc(N3CCc4c(sc5c4CC(C)(C)C5)C3=O)c2CO)cc(Nc2ccncn2)c1=O,"Dual specificity mitogen-activated protein kinase kinase 6 (MAP2K6, Homo sapiens, UniProt P52564, S207E/T211E)",enzyme activity,inhibitor,,1 µM,inhibition,-4%
O=c1[nH]c2ccccc2n1C1CCN(Cc2ccc(-c3[nH]c4cc5ncnc5cc4nc3-c3ccccc3)cc2)CC1,MAP2K6,cell-free assay,,,0.5 µM,remaining signal,101%
Nc1ncc(-c2nc(N3CCOCC3)nc(N3CCOCC3)n2)c(C(F)F)n1,MAP2K6,binding,,competition with immobilised ligand,10 µM,remaining binding,92%
Cn1cncc1[C@](O)(COc1ccc(C#N)cc1-c1ccc(OC(F)(F)F)cc1)c1ccc(C#N)cc1,MAP2K6,cell-free assay,,competition with immobilised ligand,1 µM,remaining binding,76%
COc1ncccc1-c1cnn2ccc(N3CCN(C(=O)OC(C)C)CC3)nc12,MAP2K6,binding,,competition with immobilised ligand,1 µM,remaining binding,56%
Cn1cc(-c2cc(F)cc(N3CCn4c(cc5c4CCCC5)C3=O)c2CO)cc(Nc2ccc(N3CCN(C4COC4)CC3)cn2)c1=O,MAP2K6,enzyme activity,inhibitor,,0.1 µM,inhibition,4%
N#CC1(c2ccccn2)CCN(Cc2cc(C(=O)O)c(=O)n3ccccc23)CC1,MAP2K6,cell-free assay,,competition with immobilised ligand,1 µM,remaining binding,99%
